IC50 and Ratio data for 36 molecules are collected here from ChEMBL document CHEMBL1125366, “Low molecular weight, non-peptide fibrinogen receptor antagonists” (J Med Chem, 1992).

Test [1] is described as follows: Inhibition of platelet aggregation in human-platelet rich plasma(h-PRP) induced by collagen. Type of test: functional. Put shortly:
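Citrated human PRP with serial inhibitor dilutions; aggregation triggered by collagen at 2.5 μg/mL (final) and followed as rate of light transmission change in an aggregometer; plasma from at least four donors.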

Test [2] is described as follows: Inhibition of platelet aggregation in human-platelet rich plasma(h-PRP) induced by thrombin. Type of test: functional. Put shortly:
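Citrated human PRP with serial inhibitor dilutions; aggregation triggered by thrombin at 0.2 unit/mL (final) and followed as rate of light transmission change in an aggregometer; plasma from at least four donors.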

The target in test [3] is Integrin alpha-V/beta-3 (Homo sapiens) (UniProt P05106+P06756). Briefly: Inhibition of fibrinogen binding to immobilized vitronectin receptor. Type of test: protein-complex assay. The arrangement: reference not given here.
In test [4] the target is Integrin alpha-IIb/beta-3 (Homo sapiens) (UniProt P05106+P08514). Nature of the test: Inhibition of fibrinogen binding to immobilized fibrinogen receptor. Type of test: protein-complex assay. The arrangement: reference not given here.
The nature of test [5]: Inhibition of platelet aggregation in human-platelet rich plasma(h-PRP) induced by adenosine 5'-diphosphate-(ADP). Type of test: functional. Put shortly: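 Citrated human PRP with serial inhibitor dilutions; aggregation triggered by 10 μM ADP (final) and followed as rate of light transmission change in an aggregometer; plasma from at least four donors.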

Each structure is given as a SMILES string. Square brackets hold non-standard residues; d marks the D form. Peptide text beside a SMILES is read from it. * marks the point of attachment. 3Abz = Nc1cccc(C(=O)O)c1; Boc = CC(C)(C)OC(=O)* Where only a bound is given, the exact number is not on record here.

With `NCc1ccc(C(=O)Nc2cccc(C(=O)NCCC(=O)O)c2)cc1`, the midpoint of inhibition in test [1], the IC50, lay at 9600 nM.

For `N=C(N)c1ccc(C(=O)NCCc2ccc(OCC(=O)O)cc2)cc1`, the 50% inhibitory concentration (IC50) (in general, the concentration that inhibits the measured activity by half) in test [2] turned out to be 400 nM; in test [1], 300 nM; in test [5], 800 nM. The Ratio was 1300 in test [3] and 0.028 in test [4].

As to `N=C(N)c1ccc(C(=O)N2CCC[C@H]2C(=O)N2CCC(OCC(=O)O)CC2)cc1`, the IC50 worked out at 50 nM in test [2], 110 nM in test [1] and 60 nM in test [5]. The Ratio in test [4] is 0.002.

For `N=C(N)c1ccc(C(=O)Nc2cccc(C(=O)NCCC(=O)O)c2)cc1`, the IC50 in test [2] was 500 nM; in test [1], 400 nM; in test [5] it was 200 nM. Besides, the Ratio in test [3] turned out to be 8000; in test [4] it was 0.0005.

As to `CC(C)[C@H](NC(=O)[C@H](CC(=O)O)NC(=O)CNC(=O)CCc1ccc(C(=N)N)cc1)C(=O)O`, half-maximal inhibition in test [1] (IC50) was put at 2300 nM.

With `NC(N)=NCCC[C@H](N)C(=O)Nc1cccc(C(=O)NCCC(=O)O)c1`, the half-inhibitory concentration (IC50) in test [2] was found to be 68000 nM; in test [1], 50000 nM; in test [5], 51000 nM. Moreover, the Ratio in test [3] was determined as 900; in test [4] it was 1.3.

Turning to `CC(C)[C@H](NC(=O)[C@H](CC(=O)O)NC(=O)CNC(=O)Cc1ccc(C(=N)N)cc1)C(=O)O`, the 50% inhibitory concentration (IC50) in test [2] was 300 nM; in test [1], 500 nM; in test [5] it was 300 nM. Also, the Ratio stood at 560 in test [3] and 0.001 in test [4].

For `N=C(N)c1ccc(C(=O)NCCC(=O)NCCC(=O)O)cc1`, the IC50 was 900 nM in test [2], 900 nM in test [1] and 1100 nM in test [5]. The Ratio in test [4] is 0.007.

With `N=C(N)c1ccc(C(=O)NCC(=O)c2ccc(OCC(=O)O)cc2)nc1`, the values for the IC50 in test [2], in test [1] and in test [5] were 40 nM, 20 nM and 30 nM, respectively. Further, the figures for the Ratio in test [3] and in test [4] were above 20000 and 0.001, respectively.

Regarding `C[C@@H](Cc1ccc(OCC(=O)O)cc1)NS(=O)(=O)c1ccc(C(=N)N)cc1`, the half-maximal inhibitory concentration (IC50) in test [2] was 9300 nM; in test [1], 11000 nM; in test [5] it was 7400 nM. For the same molecule, the Ratio in test [3] amounted to 1700; in test [4], 0.34.

In the case of `CC(C)(Oc1ccc(CCNS(=O)(=O)c2ccc(C(=N)N)cc2)cc1)C(=O)O`, the IC50 in test [2], in test [1] and in test [5] was above 200000 nM each time. In test [4], the Ratio is above 100.

With `CC(C)[C@H](NC(=O)[C@H](CC(=O)O)NC(=O)CNC(=O)COc1ccc(C(=N)N)cc1)C(=O)O`, the IC50 amounted to 500 nM in test [2], 600 nM in test [1] and 700 nM in test [5]. For the same molecule, the Ratio in test [3] was 700; in test [4], 0.02.

In the case of `N=C(N)c1ccc(C(=O)NCC(=O)N2CCC(OCC(=O)O)CC2)cc1`, the figures for the IC50 in test [2], in test [1] and in test [5] were 90 nM, 100 nM and 110 nM, respectively. Moreover, the Ratio was above 8000 in test [3] and 0.008 in test [4].

Turning to `N=C(N)c1ccc(C(=O)NCC(=O)c2ccc(OCC(=O)O)cc2)cc1`, the concentration for half-maximal inhibition (IC50) in test [2] stood at 90 nM; in test [1] it was 130 nM; in test [5], 90 nM. For the same molecule, the Ratio in test [3] amounted to 8400; in test [4], 0.004.

As for `N=C(N)c1ccc(C(=O)NCCCCC(=O)N[C@@H](CC(=O)O)C(=O)N[C@@H](Cc2ccccc2)C(=O)O)cc1`, the IC50 in test [2] amounted to 100 nM; in test [1] it was 400 nM; in test [5], 200 nM. The Ratio was determined as 280 in test [3] and 0.004 in test [4].

With `C[C@@H](NC(=O)c1ccc(C(=N)N)cc1)C(=O)N1CCC(OCC(=O)O)CC1`, the 50% inhibitory concentration (IC50) amounted to 1100 nM in test [2], 1100 nM in test [1] and 900 nM in test [5]. In addition, the Ratio is above 9000 in test [3] and 0.007 in test [4].

On to `N=C(N)c1ccc(CC(N)C(=O)Nc2cccc(C(=O)NCCC(=O)O)c2)cc1` (configuration not stated), for which the results for the IC50 in test [2], in test [1] and in test [5] were 95000 nM, 153000 nM and 95000 nM, respectively. Moreover, the Ratio was determined as 2500 in test [3] and 10 in test [4].

Regarding `C[C@H](NC(=O)c1ccc(C(=N)N)cn1)C(=O)N1CCC(OCC(=O)O)CC1`, the figures for the IC50 in test [2], in test [1] and in test [5] were 30 nM, 30 nM and 20 nM, respectively. In addition, the Ratio in test [3] was above 30000; in test [4], 0.0001.

As for `CC(C)[C@H](NC(=O)[C@H](CC(=O)O)NC(=O)CCCNC(=O)c1ccc(C(=N)N)cc1)C(=O)O`, the IC50 in test [2], in test [1] and in test [5] was 700 nM in each case. Further, the results for the Ratio in test [3] and in test [4] were 1700 and 0.002, respectively.

Regarding `N=C(N)c1ccc(C(=O)NCCC(=O)N[C@@H](CC(=O)O)C(=O)N[C@@H](Cc2ccc(O)cc2)C(=O)O)cc1`, the half-maximal inhibitory concentration (IC50) in test [2] is 20 nM; in test [1], 40 nM; in test [5], 50 nM. Moreover, in test [4], the Ratio amounted to 6e-05.

`CC(C)[C@H](NC(=O)[C@H](CC(=O)O)NC(=O)c1cccc(NC(=O)[C@H](CCCN=C(N)N)NC(=O)OC(C)(C)C)c1)C(=O)O` (Boc-R[3Abz]DV-OH): the figures for the IC50 in test [2], in test [1] and in test [5] were 4400 nM, 7000 nM and 4900 nM, respectively. Moreover, the Ratio in test [3] was 250; in test [4] it was 0.06.

Take `N=C(N)c1ccc(C(=O)N[C@@H](CCCN)C(=O)N2CCC(OCC(=O)O)CC2)cc1`: the figures for the IC50 in test [2], in test [1] and in test [5] were 70 nM, 70 nM and 100 nM, respectively. The Ratio in test [3] is above 30000; in test [4] it was 0.009.

For `N=C(N)c1ccc(S(=O)(=O)NCCc2ccc(OCC(=O)O)cc2)cc1`, the half-inhibitory concentration (IC50) in test [2] was found to be 12000 nM; in test [1], 12000 nM; in test [5] it was 15000 nM. Besides, the Ratio in test [4] worked out at 0.2.

With `C[C@H](NC(=O)c1ccc(C(=N)N)cc1)C(=O)N1CCC(OCC(=O)O)CC1` [RO-44-3888], the IC50 in test [2] is 50 nM; in test [1], 70 nM; in test [5], 50 nM. Further, the Ratio was above 27000 in test [3] and 0.0007 in test [4].

Turning to `N=C(N)c1ccc(C(=O)NCC(=O)N[C@@H](CC(=O)O)C(=O)N[C@@H](Cc2ccccc2)C(=O)O)cc1`, the results for the 50% inhibitory concentration (IC50) in test [2] and in test [1] were 78000 nM and 76000 nM, respectively. In addition, the Ratio was 570 in test [3] and 1 in test [4].

Take `N=C(N)NCCC[C@H](N)C(=O)NCC(=O)N[C@@H](CC(=O)O)C(=O)N[C@@H](CO)C(=O)O`: the IC50 in test [2] came out at 135000 nM; in test [1] it was 142000 nM; in test [5], 88000 nM. Moreover, the Ratio in test [3] and in test [4] was 1 each time.

Regarding `N=C(N)c1ccc(C(=O)N[C@@H](Cc2ccc(O)cc2)C(=O)N2CCC(OCC(=O)O)CC2)cc1` [LAMIFIBAN], the IC50 in test [2] is 30 nM; in test [1] it was 20 nM; in test [5], 30 nM. In addition, the Ratio in test [3] was 17500; in test [4], 0.0002.

In the case of `C[C@@]1(C(=O)N2CCC(OCC(=O)O)CC2)CCCN1C(=O)c1ccc(C(=N)N)cc1`, the results for the IC50 in test [2], in test [1] and in test [5] were 49000 nM, 15000 nM and 13000 nM, respectively. The Ratio in test [3] was 12000; in test [4] it was 0.37.

For the molecule `CN(CC(=O)c1ccc(OCC(=O)O)c(OCC(=O)O)c1)C(=O)c1ccc(C(=N)N)cc1`, the IC50 amounted to 60 nM in test [2], 70 nM in test [1] and 70 nM in test [5]. For the same molecule, the Ratio came to 37000 in test [3] and 0.0001 in test [4].

In the case of `CC(C)[C@H](NC(=O)[C@H](CC(=O)O)NC(=O)CNC(=O)[C@@H](N)CCCNC(=N)N)C(=O)O` (H-RGDV-OH), the IC50 stood at 98000 nM in test [2], 151000 nM in test [1] and 127000 nM in test [5]. In addition, the values for the Ratio in test [3] and in test [4] were 0.6 and 0.63, respectively.

In the case of `N=C(N)c1ccc(C(=O)NCCC(=O)N[C@@H](CC(=O)O)C(=O)N[C@@H](Cc2ccccc2)C(=O)O)cc1`, the IC50 turned out to be 70 nM in test [2], 60 nM in test [1] and 60 nM in test [5]. Further, the Ratio in test [3] is 4500; in test [4], 0.0003.

With `COc1ccc(CCNC(=O)[C@H](CC(=O)O)NC(=O)CCNC(=O)c2ccc(C(=N)N)cc2)cc1`, the results for the IC50 in test [2], in test [1] and in test [5] were 130 nM, 100 nM and 120 nM, respectively. For the same molecule, the results for the Ratio in test [3] and in test [4] were 8000 and 0.002, respectively.

On to `N=C(N)c1ccc(C(=O)N[C@@H](CC(=O)O)C(=O)N2CCC(OCC(=O)O)CC2)cc1`, for which the values for the IC50 in test [2], in test [1] and in test [5] were 380 nM, 340 nM and 350 nM, respectively. Moreover, the Ratio in test [3] was above 30000; in test [4], 0.02.

`C[C@H](Cc1ccc(OCC(=O)O)cc1)NS(=O)(=O)c1ccc(C(=N)N)cc1`: the 50% inhibitory concentration (IC50) in test [2] was found to be 103000 nM; in test [1], 102000 nM; in test [5], 115000 nM. Also, the values for the Ratio in test [3] and in test [4] were above 30000 and 10.5, respectively.

As to `COC(=O)COc1ccc(C[C@H](C)NS(=O)(=O)c2ccc(C(=N)N)cc2)cc1`, half-maximal inhibition in test [1] (IC50) required 11000 nM.

With `COC(=O)COc1ccc(CCNC(=O)c2ccc(C(=N)N)cc2)cc1`, the figures for the IC50 in test [2], in test [1] and in test [5] were 500 nM, 300 nM and 900 nM, respectively. Besides, the Ratio in test [3] turned out to be 2300; in test [4] it was 0.45.
